Assay results reported in ChEMBL document CHEMBL3739413, “Discovery of substituted-2,4-dimethyl-(naphthalene-4-carbonyl)amino-benzoic acid as potent and selective EP4 antagonists” (Bioorg Med Chem Lett, 2016).
Values after ≈ are worked out from the molar mass of the structure shown.

What was measured:
[1] = target: T1, Prostaglandin E2 receptor EP4 subtype (Homo sapiens, UniProt P35408); assay: Antagonist activity at human EP4 receptor in HEK293 cells assessed as inhibition of PGE2-induced cAMP accumulation; assay type: functional, cell-based
T1 sequence (P35408 whole entry): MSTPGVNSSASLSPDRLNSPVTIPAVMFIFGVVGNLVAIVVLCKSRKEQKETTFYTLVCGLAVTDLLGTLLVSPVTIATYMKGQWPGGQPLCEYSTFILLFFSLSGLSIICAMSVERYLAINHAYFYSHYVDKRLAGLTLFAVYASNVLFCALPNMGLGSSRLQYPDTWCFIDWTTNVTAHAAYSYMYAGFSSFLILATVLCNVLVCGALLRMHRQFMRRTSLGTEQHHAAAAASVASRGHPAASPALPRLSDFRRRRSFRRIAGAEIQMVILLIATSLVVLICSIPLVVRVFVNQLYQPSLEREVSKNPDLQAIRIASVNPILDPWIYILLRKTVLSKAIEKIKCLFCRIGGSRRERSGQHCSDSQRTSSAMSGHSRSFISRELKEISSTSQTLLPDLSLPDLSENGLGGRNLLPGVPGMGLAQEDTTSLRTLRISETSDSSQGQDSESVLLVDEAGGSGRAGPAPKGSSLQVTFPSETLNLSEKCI
In short: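 HEK293 cells; functional readout was inhibition of PGE2-induced cAMP accumulation. IC50 reported ± SEM, with number of experiments.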

[2] = target: T1, Prostaglandin E2 receptor EP4 subtype; assay: Antagonist activity at human EP4 receptor
[3] = target: T1, Prostaglandin E2 receptor EP4 subtype; assay: Antagonist activity at EP4 receptor in human whole blood assessed as reversal of inhibition of PGE2 mediated LPS-induced TNF alpha production pretreated for 30 mins using 3,3',5,5' tetramethylbiphenyl-4,4'-diamine substrate measured after 20 to 24 hrs by immunoassay; assay type: tissue-based
In short: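 Pooled heparinized blood from volunteer donors (no NSAIDs or celecoxib for 48 h, no glucocorticoids for 2 weeks). Compounds added in triplicate as 7-point curves from DMSO stocks at 100× final, preincubated 30 min at 37 °C under 5% CO2. Stimulated with LPS ± PGE2 (final 10 nM), incubated 20–24 h, plasma TNFα read by ELISA at A450–A650. IC50 from sigmoidal fit, reported as geometric mean ± SD.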

[4] = Cmax in rat at 5 mg/kg, po; assay type: ADME, organism-based; parameters: dose 5 mg/kg, route oral; conditions: in vivo
[5] = Drug metabolism in rat hepatic microsomes incubated for 30 mins in presence of NADPH; assay type: ADME, Microsome; conditions: liver microsomes, read-out: Drug metabolism
In short: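 Compound incubated 30 min with rat liver microsomes and NADPH; percent metabolized reported.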

[6] = target: T1, Prostaglandin E2 receptor EP4 subtype; assay: Potency index, ratio of IC50 for CJ-023423 to IC50 for test compound against EP4 receptor in human whole blood; assay type: tissue-based
[7] = Tmax in rat at 5 mg/kg, po; assay type: ADME, organism-based; conditions: in vivo
[8] = Ratio of Cmax in rat to IC50 for EP4 in human whole blood
[9] = Oral bioavailability in rat at 5 mg/kg; assay type: ADME, organism-based; conditions: in vivo
[10] = Clearance in rat at 1 mg/kg, iv; assay type: ADME, organism-based; conditions: in vivo
In short: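 Rat dosed intravenously at 1 mg/kg.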

[11] = Drug metabolism in rat hepatic microsomes; assay type: ADME, Microsome; conditions: liver microsomes, read-out: Drug metabolism
[12] = Drug metabolism in human hepatic microsomes; assay type: ADME, Microsome; conditions: liver microsomes, read-out: Drug metabolism
[13] = Aqueous solubility of the compound at pH 6; assay type: physicochemical; conditions: aqueous medium
[14] = target: T2, Cytochrome P450 2C8 (Homo sapiens, UniProt P10632); assay: Inhibition of CYP2C8 (unknown origin); assay type: ADME
T2 sequence (P10632 whole entry): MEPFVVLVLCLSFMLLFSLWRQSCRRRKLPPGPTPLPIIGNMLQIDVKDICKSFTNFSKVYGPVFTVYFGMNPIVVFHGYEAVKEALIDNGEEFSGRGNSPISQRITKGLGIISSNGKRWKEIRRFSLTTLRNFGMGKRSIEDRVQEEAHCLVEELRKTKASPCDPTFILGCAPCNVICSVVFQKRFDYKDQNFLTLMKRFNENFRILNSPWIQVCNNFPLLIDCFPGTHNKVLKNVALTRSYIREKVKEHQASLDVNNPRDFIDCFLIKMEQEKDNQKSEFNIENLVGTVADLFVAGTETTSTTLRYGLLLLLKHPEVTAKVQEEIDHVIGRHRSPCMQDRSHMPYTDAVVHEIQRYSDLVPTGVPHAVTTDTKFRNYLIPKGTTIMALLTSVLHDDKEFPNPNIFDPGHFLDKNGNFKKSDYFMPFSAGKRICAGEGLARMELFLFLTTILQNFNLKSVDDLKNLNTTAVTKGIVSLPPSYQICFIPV

[15] = target: T3, Prostaglandin E2 receptor EP1 subtype (Homo sapiens, UniProt P34995); assay: Antagonist activity at human EP1 receptor
T3 sequence (P34995 whole entry): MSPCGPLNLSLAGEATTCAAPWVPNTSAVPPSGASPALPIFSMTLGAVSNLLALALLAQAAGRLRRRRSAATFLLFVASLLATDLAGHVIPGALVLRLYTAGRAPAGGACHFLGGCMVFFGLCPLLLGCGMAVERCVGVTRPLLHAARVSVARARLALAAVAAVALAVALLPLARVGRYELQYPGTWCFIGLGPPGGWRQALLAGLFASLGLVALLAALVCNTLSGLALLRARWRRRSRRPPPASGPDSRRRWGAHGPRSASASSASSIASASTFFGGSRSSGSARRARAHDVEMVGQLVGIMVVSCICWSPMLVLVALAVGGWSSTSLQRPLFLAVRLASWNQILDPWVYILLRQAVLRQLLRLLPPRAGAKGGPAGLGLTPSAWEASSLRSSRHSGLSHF

[16] = target: Cytochrome P450 2C9 (Homo sapiens, UniProt P11712); assay: Inhibition of CYP2C9 (unknown origin); assay type: ADME
Cytochrome P450 2C9, sequence (P11712 whole entry): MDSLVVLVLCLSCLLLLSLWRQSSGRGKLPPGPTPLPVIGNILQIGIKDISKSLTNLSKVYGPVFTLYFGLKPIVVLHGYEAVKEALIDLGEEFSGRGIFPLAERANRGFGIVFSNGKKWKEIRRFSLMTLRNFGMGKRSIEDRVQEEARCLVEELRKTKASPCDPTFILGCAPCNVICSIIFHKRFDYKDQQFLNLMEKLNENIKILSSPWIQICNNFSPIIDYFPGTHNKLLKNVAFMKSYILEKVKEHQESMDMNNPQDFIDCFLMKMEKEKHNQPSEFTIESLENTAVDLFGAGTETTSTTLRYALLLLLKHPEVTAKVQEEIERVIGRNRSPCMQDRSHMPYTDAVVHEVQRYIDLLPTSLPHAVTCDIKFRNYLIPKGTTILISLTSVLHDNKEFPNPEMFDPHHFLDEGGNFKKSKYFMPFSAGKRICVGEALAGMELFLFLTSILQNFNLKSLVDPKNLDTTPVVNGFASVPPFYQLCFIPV

[17] = target: Cytochrome P450 2C19 (Homo sapiens, UniProt P33261); assay: Inhibition of CYP2C19 (unknown origin); assay type: ADME
Cytochrome P450 2C19, sequence (P33261 whole entry): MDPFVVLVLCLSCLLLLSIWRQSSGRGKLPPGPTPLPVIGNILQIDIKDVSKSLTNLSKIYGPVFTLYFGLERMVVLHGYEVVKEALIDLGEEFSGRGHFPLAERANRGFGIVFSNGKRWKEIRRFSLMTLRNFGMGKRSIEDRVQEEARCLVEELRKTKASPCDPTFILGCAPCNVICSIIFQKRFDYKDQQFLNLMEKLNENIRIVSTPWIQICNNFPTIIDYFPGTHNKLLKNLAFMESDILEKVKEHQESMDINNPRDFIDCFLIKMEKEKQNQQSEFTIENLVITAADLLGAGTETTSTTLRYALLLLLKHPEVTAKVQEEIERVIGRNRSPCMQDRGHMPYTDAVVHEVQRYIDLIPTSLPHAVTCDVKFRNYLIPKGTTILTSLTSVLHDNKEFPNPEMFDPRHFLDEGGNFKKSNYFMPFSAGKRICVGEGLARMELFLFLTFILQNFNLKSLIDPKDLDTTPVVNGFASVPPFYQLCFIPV

[18] = target: Cytochrome P450 2D6 (Homo sapiens, UniProt P10635); assay: Inhibition of CYP2D6 (unknown origin); assay type: ADME
Cytochrome P450 2D6, sequence (P10635 whole entry): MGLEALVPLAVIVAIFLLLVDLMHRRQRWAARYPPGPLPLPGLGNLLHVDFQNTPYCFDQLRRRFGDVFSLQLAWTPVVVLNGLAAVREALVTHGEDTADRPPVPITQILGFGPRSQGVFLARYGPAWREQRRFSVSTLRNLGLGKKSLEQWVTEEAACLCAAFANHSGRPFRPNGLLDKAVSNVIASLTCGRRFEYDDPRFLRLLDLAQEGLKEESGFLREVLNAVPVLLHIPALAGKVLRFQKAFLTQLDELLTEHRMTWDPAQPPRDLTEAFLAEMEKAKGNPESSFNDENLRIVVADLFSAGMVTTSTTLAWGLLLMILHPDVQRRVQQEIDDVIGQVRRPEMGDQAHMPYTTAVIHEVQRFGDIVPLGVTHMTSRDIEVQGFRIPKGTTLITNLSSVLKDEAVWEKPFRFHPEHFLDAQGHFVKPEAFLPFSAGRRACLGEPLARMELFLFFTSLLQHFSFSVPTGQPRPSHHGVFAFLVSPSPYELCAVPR

[19] = target: T4, Cytochrome P450 1A2 (Homo sapiens, UniProt P05177); assay: Inhibition of CYP1A2 (unknown origin); assay type: ADME
T4 sequence (P05177 whole entry): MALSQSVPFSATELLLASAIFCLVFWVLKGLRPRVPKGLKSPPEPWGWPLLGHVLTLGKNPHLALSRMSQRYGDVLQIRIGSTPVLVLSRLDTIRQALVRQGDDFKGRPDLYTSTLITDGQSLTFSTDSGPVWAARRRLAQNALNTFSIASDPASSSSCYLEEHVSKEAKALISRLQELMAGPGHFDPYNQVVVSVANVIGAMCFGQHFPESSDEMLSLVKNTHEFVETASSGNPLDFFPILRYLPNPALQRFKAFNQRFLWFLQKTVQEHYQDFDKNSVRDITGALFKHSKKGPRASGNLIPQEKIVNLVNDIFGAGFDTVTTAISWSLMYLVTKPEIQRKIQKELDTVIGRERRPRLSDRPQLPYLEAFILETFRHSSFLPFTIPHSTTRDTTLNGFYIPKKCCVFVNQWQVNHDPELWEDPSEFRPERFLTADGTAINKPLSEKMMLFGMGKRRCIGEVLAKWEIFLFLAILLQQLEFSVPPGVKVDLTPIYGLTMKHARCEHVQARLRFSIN

[20] = target: Cytochrome P450 3A4 (Homo sapiens, UniProt P08684); assay: Inhibition of CYP3A4 (unknown origin); assay type: ADME
Cytochrome P450 3A4, sequence (P08684 whole entry): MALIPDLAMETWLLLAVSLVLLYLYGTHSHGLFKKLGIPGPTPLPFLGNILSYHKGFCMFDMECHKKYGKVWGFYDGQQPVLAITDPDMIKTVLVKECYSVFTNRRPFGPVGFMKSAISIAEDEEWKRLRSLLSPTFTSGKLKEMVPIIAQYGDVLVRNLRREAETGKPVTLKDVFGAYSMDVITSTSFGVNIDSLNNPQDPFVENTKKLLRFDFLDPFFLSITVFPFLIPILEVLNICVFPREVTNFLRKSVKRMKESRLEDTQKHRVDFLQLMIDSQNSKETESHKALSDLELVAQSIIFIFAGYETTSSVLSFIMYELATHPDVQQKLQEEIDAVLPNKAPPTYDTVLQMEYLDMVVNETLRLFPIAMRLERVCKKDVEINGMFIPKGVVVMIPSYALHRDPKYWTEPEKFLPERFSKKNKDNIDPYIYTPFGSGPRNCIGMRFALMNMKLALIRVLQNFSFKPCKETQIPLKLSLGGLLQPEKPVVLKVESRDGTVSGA

[21] = target: T5, Prostaglandin E2 receptor EP3 subtype (Homo sapiens, UniProt P43115); assay: Antagonist activity at human EP3 receptor
T5 sequence (P43115 whole entry): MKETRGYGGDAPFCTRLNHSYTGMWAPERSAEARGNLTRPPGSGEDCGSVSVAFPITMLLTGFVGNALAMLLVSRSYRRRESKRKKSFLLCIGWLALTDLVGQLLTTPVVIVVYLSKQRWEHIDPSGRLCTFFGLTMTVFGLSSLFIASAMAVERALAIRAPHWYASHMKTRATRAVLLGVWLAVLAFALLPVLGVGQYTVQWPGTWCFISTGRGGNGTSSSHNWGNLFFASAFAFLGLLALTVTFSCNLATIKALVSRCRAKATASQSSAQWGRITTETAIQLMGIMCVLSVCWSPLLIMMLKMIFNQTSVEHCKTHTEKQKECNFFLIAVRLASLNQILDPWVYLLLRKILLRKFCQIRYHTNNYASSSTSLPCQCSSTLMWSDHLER

[22] = target: T6, Cytochrome P450 2B6 (Homo sapiens, UniProt P20813); assay: Inhibition of CYP2B6 (unknown origin); assay type: ADME
T6 sequence (P20813 whole entry): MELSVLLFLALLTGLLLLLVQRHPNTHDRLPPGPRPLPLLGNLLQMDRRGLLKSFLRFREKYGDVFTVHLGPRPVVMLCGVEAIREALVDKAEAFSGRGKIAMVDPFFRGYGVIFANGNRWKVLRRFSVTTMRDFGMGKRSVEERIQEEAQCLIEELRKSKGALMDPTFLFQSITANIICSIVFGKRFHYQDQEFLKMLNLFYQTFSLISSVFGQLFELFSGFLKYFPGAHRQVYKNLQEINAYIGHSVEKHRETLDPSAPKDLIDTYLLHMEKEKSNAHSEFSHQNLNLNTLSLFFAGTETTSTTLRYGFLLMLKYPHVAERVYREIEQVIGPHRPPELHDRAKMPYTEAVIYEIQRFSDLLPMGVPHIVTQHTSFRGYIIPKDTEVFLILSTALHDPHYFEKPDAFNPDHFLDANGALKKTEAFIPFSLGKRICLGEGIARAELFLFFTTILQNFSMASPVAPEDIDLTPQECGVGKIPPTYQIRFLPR

[23] = target: Prostaglandin E2 receptor EP2 subtype (Homo sapiens, UniProt P43116); assay: Antagonist activity at human EP2 receptor
Prostaglandin E2 receptor EP2 subtype, sequence (P43116 whole entry): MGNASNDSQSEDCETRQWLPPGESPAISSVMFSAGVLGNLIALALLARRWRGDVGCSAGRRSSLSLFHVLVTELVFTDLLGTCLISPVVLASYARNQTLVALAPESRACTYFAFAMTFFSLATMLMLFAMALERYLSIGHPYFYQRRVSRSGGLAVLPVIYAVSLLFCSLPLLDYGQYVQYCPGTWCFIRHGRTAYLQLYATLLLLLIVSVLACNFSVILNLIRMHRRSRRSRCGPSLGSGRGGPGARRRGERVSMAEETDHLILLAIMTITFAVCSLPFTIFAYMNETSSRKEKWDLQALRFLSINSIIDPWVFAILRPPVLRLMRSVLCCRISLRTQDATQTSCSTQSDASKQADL

## Cc1cc(C(=O)O)cc(C)c1NC(=O)c1cc(-c2cccc(CO)c2)cc2ccccc12
[1]
  IC50: 1.11 nM
[2]
  Ki: 3.54 nM
[3]
  IC50: 136 nM

## Cc1ccc(C(=O)O)c(C)c1NC(=O)c1cc(-c2cccc(CO)c2)cc2ccccc12
[4]
  Cmax: 85.7 ng/mL
[1]
  IC50: 2.42 nM
[5]
  metabolised at 0.5 h: < 1%
[6]
  Ratio IC50: > 250
[7]
  Tmax: 15 min
[8]
  Ratio: 33
[2]
  Ki: 1.98 nM
[9]
  bioavailability: 6%
[10]
  clearance: 23.8 mL/min/kg
[3]
  IC50: 6.2 nM

## Cc1cccc(C)c1NC(=O)c1cc(-c2ccc(C(=O)O)cc2)nc2ccccc12
[1]
  IC50: > 25000 nM
[2]
  Ki: > 19200 nM
[3]
  IC50: > 30000 nM

## CCc1nc2c(C)nc(C)cc2n1-c1ccc(CCNC(=O)NS(=O)(=O)c2ccc(C)cc2)cc1 [GRAPIPRANT]
[11]
  metabolised: 5%
[12]
  metabolised: 2%
[13]
  solubility: 977 µg/mL (≈ 1990 µM)
[3]
  IC50: 1520 nM

## Cc1cc(C(=O)O)cc(C)c1NC(=O)c1cc(-c2ccccc2)cc2ccccc12
[1]
  IC50: 3.48 nM
[2]
  Ki: 8.04 nM
[3]
  IC50: 623 nM

## Cc1ccc(C(=O)O)c(C)c1NC(=O)c1cc(-c2cccc(CO)c2)nc2ccccc12
[1]
  IC50: 5.2 nM
[6]
  Ratio IC50: > 5
[2]
  Ki: 17 nM
[3]
  IC50: 312 nM

## Cc1cc(C(=O)O)cc(C)c1NC(=O)c1cc(-c2ccccc2)nc2ccccc12
[1]
  IC50: 11.2 nM
[2]
  Ki: 39.2 nM
[3]
  IC50: 1980 nM

## Cc1ccc(C(=O)O)c(C)c1NC(=O)c1cc(-c2cccc(Cl)c2)cc2ccccc12
[4]
  Cmax: 10900 ng/mL
[1]
  IC50: 3.62 nM
[5]
  metabolised at 0.5 h: 7%
[14]
  IC50: > 10000 nM
[15]
  IC50: > 25000 nM
  Ki: > 19500 nM
[7]
  Tmax: 60 min
[16]
  IC50: > 10000 nM
[17]
  IC50: > 10000 nM
[18]
  IC50: > 10000 nM
[19]
  IC50: > 10000 nM
[20]
  IC50: > 10000 nM
[8]
  Ratio: 104
[21]
  IC50: > 25000 nM
  Ki: > 17500 nM
[22]
  IC50: > 10000 nM
[23]
  IC50: 3700 nM
  Ki: 2800 nM
[2]
  Ki: 3.49 nM
[9]
  bioavailability: 100%
[10]
  clearance: 1.9 mL/min/kg
[3]
  IC50: 243 nM

## Cc1cccc(C)c1NC(=O)c1cc(-c2ccccc2)nc2ccccc12
[1]
  IC50: 128 nM
[11]
  metabolised: 64%
[12]
  metabolised: 71%
[13]
  solubility: < 1 µg/mL
[2]
  Ki: 512 nM
[3]
  IC50: > 30000 nM

## Cc1cc(C(=O)O)cc(C)c1NC(=O)c1cc(-c2cccc(CO)c2)nc2ccccc12
[4]
  Cmax: 42.3 ng/mL
[1]
  IC50: 3.08 nM
[5]
  metabolised at 0.5 h: < 1%
[7]
  Tmax: 15 min
[8]
  Ratio: 0.2
[2]
  Ki: 52.3 nM
[9]
  bioavailability: 3%
[10]
  clearance: 59.6 mL/min/kg
[3]
  IC50: 501 nM

## Cc1ccc(C(=O)O)c(C)c1NC(=O)c1cc(-c2ccccc2)cc2ccccc12
[1]
  IC50: 5.65 nM
[2]
  Ki: 6.72 nM
[3]
  IC50: 577 nM
